Here are results for 20 compounds from ChEMBL document CHEMBL1142820, “Identification of potent and selective MMP-13 inhibitors” (Bioorg Med Chem Lett, 2005).

Data set [1] has as its target 72 kDa type IV collagenase (Homo sapiens, UniProt P08253). The experiment in a line: Inhibitory concentration against MMP-2. The essentials: (§1)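 Continuous fluorescence assay of commercially sourced enzyme cleaving a synthetic peptide whose fluorophore (7-methoxycoumarin or 2-aminobenzoyl) is quenched by 2,4-dinitrophenyl. Signal is read at the fluorophore's excitation/emission wavelengths. MMP-2 was preactivated with APMA. MMP-3 used substrate Mca-PKPLAL-Dpa-AR-NH2.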

In data set [2] the target is Matrix metalloproteinase-14 (Homo sapiens, UniProt P50281). The experiment in a line: Inhibitory concentration against MMP-14.
The target in data set [3] is Collagenase 3 (Bos taurus, UniProt O77656). In words: Inhibitory concentration against MMP-13 of bovine articular cartilage explants.
The species entered for data set [4] is Bos taurus. The experiment in a line: Selectivity ratio for IC50 of MMP-2 to that of MMP-13. A digest of the protocol: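 Both IC50s come from continuous fluorescence assays using quenched peptide substrates (7-methoxycoumarin or 2-aminobenzoyl fluorophore, 2,4-dinitrophenyl quencher), read by plate fluorimeter. MMP-13 was prepared in-house. MMP-2 was commercial and activated with […]. […] The ratio is MMP-2 IC50 over MMP-13 IC50.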

Data set [5] is described as follows: Total clearance from rat upon iv administration at 2 mg/kg. Set-up: dose 2 mg/kg, route intravenous. It counts as ADME, organism-based. The note with it: in vivo. The essentials: (§2)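 Rats were dosed intravenously at 2 mg/kg and orally at 5 mg/kg. Clearance and iv half-life come from the intravenous arm, oral half-life from the oral arm, and bioavailability from comparison of the two routes.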

For data set [6], the target named is T1, Interstitial collagenase (Homo sapiens, UniProt P03956).
T1 sequence (P03956 whole entry): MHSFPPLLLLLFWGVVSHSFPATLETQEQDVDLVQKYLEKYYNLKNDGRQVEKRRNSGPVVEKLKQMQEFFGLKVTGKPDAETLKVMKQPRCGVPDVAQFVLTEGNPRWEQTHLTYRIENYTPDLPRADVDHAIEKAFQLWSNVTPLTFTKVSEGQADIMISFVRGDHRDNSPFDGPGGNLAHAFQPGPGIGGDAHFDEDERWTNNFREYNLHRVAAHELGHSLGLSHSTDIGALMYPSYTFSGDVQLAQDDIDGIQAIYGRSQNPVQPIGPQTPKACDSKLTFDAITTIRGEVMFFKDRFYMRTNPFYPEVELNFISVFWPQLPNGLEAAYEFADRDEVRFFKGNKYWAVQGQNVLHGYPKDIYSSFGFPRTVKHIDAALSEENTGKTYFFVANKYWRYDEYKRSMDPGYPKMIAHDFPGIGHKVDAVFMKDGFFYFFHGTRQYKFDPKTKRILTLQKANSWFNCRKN
The experiment in a line: Inhibitory concentration against MMP-1. A digest of the protocol: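 Continuous fluorescence assay with in-house prepared enzyme. The synthetic peptide substrate carries a 7-methoxycoumarin or 2-aminobenzoyl fluorophore quenched by energy transfer to 2,4-dinitrophenyl. Read in plate fluorimeter at fluorophore excitation/emission wavelengths.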

Data set [7] in a line: Oral bioavailability in rat. The class given is ADME, organism-based. The note with it: in vivo. A digest of the protocol: as §2
Data set [8] is described as follows: Half-life in rat upon iv administration. The note with it: in vivo. The class given is ADME, organism-based. A digest of the protocol:
as §2

The nature of data set [9]: Half-life in rat upon oral administration at 5 mg/kg. The class given is ADME, organism-based. Set-up: dose 5 mg/kg, route oral. The note with it: in vivo. The essentials: as §2
The nature of data set [10]: Inhibitory concentration against MMP-7. A digest of the protocol: as §1
The nature of data set [11]: Inhibitory concentration against MMP-9. A digest of the protocol: as §1
Data set [12] can be described thus: Inhibitory concentration against MMP-3. The essentials: as §1

SMILES strings stand for the structures. A value given as a limit tells only on which side of the number the result lay.

72 kDa type IV collagenase, sequence (P08253 whole entry): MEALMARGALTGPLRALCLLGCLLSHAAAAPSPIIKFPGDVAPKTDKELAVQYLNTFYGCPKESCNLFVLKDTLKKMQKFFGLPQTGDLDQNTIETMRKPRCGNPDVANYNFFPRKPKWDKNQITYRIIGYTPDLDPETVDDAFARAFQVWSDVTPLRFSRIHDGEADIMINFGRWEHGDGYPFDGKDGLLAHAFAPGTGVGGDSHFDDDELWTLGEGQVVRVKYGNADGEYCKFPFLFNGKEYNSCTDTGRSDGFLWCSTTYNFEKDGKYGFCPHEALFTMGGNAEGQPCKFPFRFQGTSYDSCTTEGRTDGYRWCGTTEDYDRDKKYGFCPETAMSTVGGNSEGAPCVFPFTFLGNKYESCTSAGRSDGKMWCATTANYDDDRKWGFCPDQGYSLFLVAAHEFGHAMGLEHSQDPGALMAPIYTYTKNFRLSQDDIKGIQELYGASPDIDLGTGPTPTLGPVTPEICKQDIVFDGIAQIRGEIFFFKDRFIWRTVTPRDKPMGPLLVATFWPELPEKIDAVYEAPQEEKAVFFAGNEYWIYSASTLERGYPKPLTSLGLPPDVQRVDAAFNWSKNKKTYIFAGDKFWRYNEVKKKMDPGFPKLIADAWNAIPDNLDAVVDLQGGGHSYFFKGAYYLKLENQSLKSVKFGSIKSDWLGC

The IC50 is the concentration that inhibits the measured activity by half. A lower IC50 goes with greater potency in that assay. With `CC(C)[C@H](NS(=O)(=O)c1ccc(-c2ccc(NCc3cc4ccccc4o3)cc2)cc1)C(=O)O`, the IC50 in data set [1] is 23.3 nM; in data set [2], 6600 nM; in [3] it was 4.9 nM.
The compound `NC(=O)C[C@H](NS(=O)(=O)c1ccc(-c2ccc(NC(=O)c3cc4ccccc4o3)cc2)cc1)C(=O)O` yielded an IC50 in data set [3] of 2.53 nM.
Still for that read-out and setting: under `Cc1cc(C)c(N(Cc2ccccc2)S(=O)(=O)c2ccc(OCCNC(=O)c3cc4ccccc4o3)cc2)c(C(=O)NO)c1` stands 10000 nM; under `O=C(O)CNS(=O)(=O)c1ccc(-c2ccc(NC(=O)c3cc4ccccc4o3)cc2)cc1`, 22 nM.
In data set [3], `CC(C)C[C@H](NS(=O)(=O)c1ccc(-c2ccc(NC(=O)c3cc4ccccc4o3)cc2)cc1)C(=O)O` yielded an IC50 of 2.19 nM.
As for `O=C(Nc1ccc(-c2ccc(S(=O)(=O)N[C@@H](CO)C(=O)O)cc2)cc1)c1cc2ccccc2o1`, the results for the IC50 in [1] and in [3] were 27.8 nM and 4.5 nM, respectively.
For `O=C(NCCCCN1CCOCC1)c1cc2ccccc2o1`, the IC50 in data set [3] turned out to be 3200 nM.
As to `CC(C)[C@H](NS(=O)(=O)c1ccc(-c2ccc(NC(=O)c3cc4cc(Cl)ccc4o3)cc2)cc1)C(=O)O`, the IC50 is 3.2 nM in data set [1] and 0.6 nM in data set [3]. The Selectivity in [4] was determined as 5.3.
`CC(C)[C@H](NS(=O)(=O)c1ccc(-c2ccc(NC(=O)c3cc4c(OCc5ccccc5)cccc4o3)cc2)cc1)C(=O)O`: the Selectivity in [4] amounted to 18.
Turning to `COc1ccc2oc(C(=O)Nc3ccc(-c4ccc(S(=O)(=O)N[C@H](C(=O)O)C(C)C)cc4)cc3)cc2c1`, the IC50 amounted to 1.9 nM in data set [1], 1.5 nM in data set [2] and 0.66 nM in data set [3]. Besides, the Selectivity in [4] worked out at 2.8.
Turning to `CC(C)[C@H](NS(=O)(=O)c1ccc(-c2ccc(NC(=O)c3cc4cc([N+](=O)[O-])ccc4o3)cc2)cc1)C(=O)O`, the IC50 amounted to 2 nM in data set [1] and 0.7 nM in data set [3]. Moreover, the Selectivity in data set [4] worked out at 2.8.
On to `CC(C)[C@H](NS(=O)(=O)c1ccc(-c2ccc(NC(=O)c3csnn3)cc2)cc1)C(=O)O`, for which, in data set [1], the IC50 was determined as 2.14 nM.
The compound `CC(C)[C@H](NS(=O)(=O)c1ccc(-c2ccc(NC(=O)c3cc4cc(NS(=O)(=O)c5ccccc5)ccc4o3)cc2)cc1)C(=O)O` registered an IC50 in data set [3] of 3.4 nM. In data set [4], the Selectivity amounted to 5.6.
As to `CC(C)[C@H](NS(=O)(=O)c1ccc(-c2ccc(NC(=O)c3cc4cc(NS(C)(=O)=O)ccc4o3)cc2)cc1)C(=O)O`, the IC50 in data set [1] was found to be 3.9 nM; in data set [3], 0.43 nM. Moreover, the Selectivity in data set [4] was 9.1.
As usually defined, the clearance is the volume of plasma or blood freed of the substance per unit of time. The low end stands for a low capacity for elimination, the high end for a high capacity for elimination. By bioavailability is commonly meant dose-corrected exposure relative to a reference, in per cent. A high value points to good availability. Usually half-life stands for the time needed for the level to fall by half in the phase considered. A higher half-life goes with slow decline. As to `CC(C)[C@H](NS(=O)(=O)c1ccc(-c2ccc(NC(=O)c3cc4ccccc4o3)cc2)cc1)C(=O)O`, the clearance in data set [5] came out at 2 mL/min/kg. The IC50 in [6] is more than 16000 nM; in data set [1] it was 5 nM. In [7], the bioavailability stood at 24%. Further, the half-life in [8] came to 3.7 h; in [9] it was 3 h.
As for `CC(Oc1cccc2oc(C(=O)Nc3ccc(-c4ccc(S(=O)(=O)N[C@H](C(=O)O)C(C)C)cc4)cc3)cc12)C(=O)O` (stereo not given in full), the IC50 in data set [1] amounted to 1590 nM; in data set [10] it was 2500 nM; in data set [11], 5600 nM; in data set [2], 20000 nM; in data set [3], 14.9 nM; in data set [12], 843 nM. Moreover, in data set [4], the Selectivity worked out at 107.
Take `CC(=O)Nc1ccc2oc(C(=O)Nc3ccc(-c4ccc(S(=O)(=O)N[C@H](C(=O)O)C(C)C)cc4)cc3)cc2c1`: the IC50 came to 4 nM in data set [1] and 0.98 nM in data set [3]. The Selectivity in data set [4] was 4.1.
With `CC(C)[C@H](NS(=O)(=O)c1ccc(-c2ccc(NC(=O)c3cc4cc(N)ccc4o3)cc2)cc1)C(=O)O`, in data set [3], the IC50 was 1.5 nM.
For the compound `COc1cccc2cc(C(=O)Nc3ccc(-c4ccc(S(=O)(=O)N[C@H](C(=O)O)C(C)C)cc4)cc3)oc12`, the IC50 is 12.1 nM in [1], 10900 nM in [2] and 20.2 nM in data set [3]. Also, the Selectivity in data set [4] is 0.6.
In the case of `COc1cccc2oc(C(=O)Nc3ccc(-c4ccc(S(=O)(=O)N[C@H](C(=O)O)C(C)C)cc4)cc3)cc12`, the IC50 in data set [3] is 2.33 nM. In [4], the Selectivity was found to be 6.9.
